Measurements gathered from unrelated publications.
Compare with care: the assays were run in different laboratories.
Target: Tyrosine-protein kinase Fgr (FGR, Homo sapiens, UniProt P09769)

| SMILES | observed | method | concentration | remaining binding [%] |
| --- | --- | --- | --- | --- |
| F[C@@H]1CCN(c2nccc(-c3cnn4ncccc34)n2)C1 | binding |  | 1 µM | 81 |
| Cc1cnc(Nc2ccc(C(=O)N3CCC(N4CCCC4)CC3)cc2)nc1-c1cc2ccccc2s1 | cell-free assay | competition with immobilised ligand | 1 µM | 53 |
| C[C@H](c1cccc(C#N)c1)n1cc(Cl)cc(C(N)=O)c1=N | cell-free assay | competition with immobilised ligand | 1 µM | 80 |
| O=C(NCC1CCOCC1)c1n[nH]cc1NC(=O)c1c(F)cccc1F | binding | competition with immobilised ligand | 1 µM | 100 |
| CN(C)c1nccc(-c2cnn3ncccc23)n1 | binding |  | 1 µM | 100 |
| O=C(NCc1ncc(C(F)(F)F)cc1Cl)c1ccc2c(c1)C1(CCS(=O)(=O)CC1)[C@H](C1CC1)N2S(=O)(=O)c1ccc(F)cc1 | cell-free assay | competition with immobilised ligand | 1 µM | 100 |
| c1cnn2ncc(-c3ccnc(N4CCC45COC5)n3)c2c1 | binding |  | 1 µM | 100 |
| COc1ncc2cc3ccccc3nc2c1C#N | cell-free assay | competition with immobilised ligand | 5 µM | 100 |
| O=C(c1ccc(Nc2ncc(Cl)c(-c3cc4ccccc4s3)n2)cc1)N1CCC(N2CCCC2)CC1 | cell-free assay | competition with immobilised ligand | 1 µM | 92 |
| CN(C)c1ncc(F)c(-c2cnn3ncccc23)n1 | binding |  | 1 µM | 88 |
| CCC(=N\O)/C(C)=C/c1ccc(F)cc1 | cell-free assay | competition with immobilised ligand | 1 µM | 67 |
| Cc1cnn2ncc(-c3ccnc(N(C)C)n3)c2c1 | binding |  | 1 µM | 100 |
| O=C(c1ccc(Nc2nccc(-c3cc4ccccc4s3)n2)cc1)N1CCC(N2CCCC2)CC1 | cell-free assay | competition with immobilised ligand | 1 µM | 93 |
| CNCc1ccccc1-c1csc([C@@H](C)Nc2nc(C)nc3cc(OC)c(OC)cc23)c1 | cell-free assay | competition with immobilised ligand | 1 µM | 100 |
| C[C@H]1CCN(c2nccc(-c3cnn4ncccc34)n2)C1 | binding |  | 1 µM | 100 |
| CCS(=O)(=O)c1cc2cc(C[C@](O)(CC(C)(C)c3ccc(F)cc3C(N)=O)C(F)(F)F)[nH]c2cn1 | cell-free assay | competition with immobilised ligand | 1 µM | 100 |
| CNC(=O)[C@@H]1CC[C@@H](n2c(-c3ccc4cnccc4c3)nc3ccc(C(=O)NCc4cccc(C(N)=O)c4)cc32)C1 | binding | competition with immobilised ligand | 1 µM | 100 |
| Nc1ncc2c(n1)-c1c([nH]c3ccc(C#CC4CC4)cc13)CCCC2 | binding | competition with immobilised ligand | 1 µM | 100 |
| CC(=O)Nc1c(C(C)=O)c(=O)n(C)c2nc(-c3ccc(Cl)cc3Cl)c(-c3ccc(Cl)cc3)cc12 | cell-free assay | competition with immobilised ligand | 1 µM | 100 |
| COc1cnc(Nc2cccc(S(N)(=O)=O)c2)nc1N1CCN(c2ccccc2)C(=O)C1 | binding | competition with immobilised ligand | 1 µM | 100 |
